Drawing on ChEMBL document CHEMBL4837218, “Synthesis and in vitro antitumour activity of 4(R)-methyl-3-O-phosphonomethyl-α-l-threose nucleosides” (Eur J Med Chem, 2021), this text covers IC50, Activity and inhibition for one compound.

One assay has as its system SW-620. The assay is described as follows: Antiproliferative activity against human SW-620 cells assessed as cell growth inhibition measured after 72 hrs by MTT assay. It is filed as functional, cell-based. Conditions: SW-620, 72 h. The method in brief: (§1)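 Cells seeded at 3000 exponentially growing cells/well and incubated 12 h at 37 °C. Medium then replaced with fresh medium containing graded compound concentrations for 72 h; 5-FU positive control. MTT (5 mg/mL solution) added for 4 h, formazan dissolved in DMSO, absorbance read at 570 nm (reference 630 nm). Relative percentage inhibition of viable cells calculated; IC50 reported as mean ± standard deviation.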
On the technique in general: Formazan colour is commonly taken as a measure of viable cells.

A further assay deals with GES1. The assay is described as follows: Antiproliferative activity against human GES1 cells assessed as growth inhibition measured after 72 hrs by MTT assay. Type of assay: functional, cell-based. Conditions: GES1, 72 h. The procedure, abridged: as §1
In assay [1] the test system is MDA-MB-231. The assay is described as follows: Antiproliferative activity against human MDA-MB-231 cells assessed as reduction in cell viability at 0.03 to 16 uM measured after 24 to 72 hrs by MTT assay. It is filed as functional, cell-based. The note with it: dose 0.03-16 µM, time 24-72 hrs. The method in brief:
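MTT viability time course on the breast cancer cells with increasing compound concentrations for 24, 48 and 72 h. Cells seeded at 3000/well and allowed 12 h before treatment. MTT (5 mg/mL solution) applied for 4 h, crystals dissolved in DMSO, absorbance read at 570/630 nm. Viability expressed relative to untreated cells.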

The subject of assay [2] is MCF7. The assay is described as follows: Inhibition of colony formation in human MCF7 cells incubated for 24 hrs followed by medium removal and measured after 7 days by crystal violet staining based assay. Conditions: dose 1-4 µM. Type of assay: functional, cell-based. The method in brief: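 Cells seeded at 1 × 10³ per well in six-well plates and left overnight. Compound (DMSO solution) given in fresh medium for 24 h, then medium removed and plates grown another 7 days. Colonies washed with PBS, fixed in 4% paraformaldehyde 30 min, stained with 0.1% crystal violet 30 min, photographed and counted.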

Assay [3] deals with MCF7. The experiment in a line: Induction of apoptosis in human MCF7 cells assessed as early apoptotic cells at 2 uM measured after 48 hrs by Annexin V-FITC/propidium iodide staining based flow cytometric analysis (reference value: 3 %). It is filed as functional.
Assay [4] deals with MDA-MB-231. The experiment in a line: Induction of apoptosis in human MDA-MB-231 cells assessed as early apoptotic cells at 3 uM measured after 48 hrs by Annexin V-FITC/propidium iodide staining based flow cytometric analysis (reference value: 1%). Type of assay: functional. In general terms: A flow cytometer gives signals particle by particle.
For assay [5], the system named is MDA-MB-231. The experiment in a line: Induction of mitochondrial membrane potential loss in human MDA-MB-231 cells assessed as green fluorescence intensity at 6 uM measured after 48 hrs by JC1 staining-based flow cytometry analysis (reference value: 0.8 %). Type of assay: functional.
Assay [6] relates to MDA-MB-231. The experiment in a line: Induction of DNA damage in human MDA-MB-231 cells assessed as increase in ATM protein expression at 3 to 9 uM measured after 48 hrs by western blot analysis. It is filed as functional, cell-based. Conditions: dose 3-9 µM. The procedure, abridged:
(§2)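 Cells exposed to graded concentrations for 48 h, then proteins extracted. Run on SDS-PAGE (5–15% gels) and transferred to nitrocellulose. Blocked 2 h in 5% nonfat milk in PBS/0.1% Tween 20, primary antibody overnight at 4 °C, biotin-conjugated secondary 1 h. Visualized on X-ray film with densitometric quantitation; three independent experiments.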
In general terms: In western blotting, separated proteins are transferred to a membrane and probed.

Assay [7] deals with MDA-MB-231. The assay is described as follows: Induction of DNA damage in human MDA-MB-231 cells assessed as increase in Chk1 protein expression at 3 to 9 uM measured after 48 hrs by western blot analysis. It is filed as functional, cell-based. Conditions: dose 3-9 µM. The method in brief:
as §2

Assay [8] concerns MCF7. The assay is described as follows: Induction of apoptosis in human MCF7 cells assessed as increase in cleaved caspase 3 protein expression at 1 to 4 uM measured after 48 hrs by western blot analysis. Conditions: dose 1-4 µM. It is filed as functional, cell-based. The procedure, abridged: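 MCF-7 and MDA-MB-231 breast cancer cells treated 48 h with a concentration series, then lysed for protein. SDS-PAGE on 5–15% gels, transfer to nitrocellulose. Blocked 2 h in 5% nonfat milk/PBS-0.1% Tween 20, primary antibodies overnight at 4 °C, biotin-conjugated secondary 1 h. X-ray film detection with densitometric quantification.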

The subject of assay [9] is MCF7. The experiment in a line: Inhibition of PI3K/AKT signalling pathway in human MCF7 cells assessed as downregulation of 85ap-PI3K expression at 1 to 4 uM measured after 48 hrs by Western blot analysis. Type of assay: cell-based. Conditions: dose 1-4 µM. The procedure, abridged: (§3)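 After 48 h exposure to compound at several concentrations, cells collected and proteins extracted. SDS-PAGE on 5–15% gels, transfer to nitrocellulose, blocking 2 h in 5% nonfat milk in PBS/0.1% Tween 20, primary antibodies overnight at 4 °C, biotin-conjugated secondary 1 h. Detection on X-ray film; band densitometry.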

For assay [10], the system named is MDA-MB-231. The experiment in a line: Inhibition of PI3K/AKT signalling pathway in human MDA-MB-231 cells assessed as downregulation of AKT phosphorylation at Ser473 residue at 3 to 9 uM measured after 48 hrs by Western blot analysis. The note with it: dose 3-9 µM. Type of assay: cell-based. The method in brief: as §3
Assay [11] has as its system MCF7. The assay is described as follows: Induction of apoptosis in human MCF7 cells assessed as late apoptotic cells at 4 uM measured after 48 hrs in presence of cdc25c inhibitor, NSC663284 by AnnexinV-FITC/PI staining based flow cytometry (reference value: 4.9%). Type of assay: functional.
Assay [12] has as its system MCF7. The assay is described as follows: Induction of G2/M phase cell cycle arrest in human MCF7 cells assessed as downregulation of p-cdc2 protein expression at 4 uM measured after 48 hrs in presence of cdc25c inhibitor, NSC663284 by western blot analysis. It is filed as functional, cell-based. The procedure, abridged: (§4)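 Four groups (untreated, test compound, 0.3 NSC663284, combination) treated 48 h before protein extraction. Lysates resolved by SDS-PAGE (5–15%) and blotted to nitrocellulose. Blocked 2 h in 5% milk/PBS-0.1% Tween 20, primary antibody overnight at 4 °C, biotinylated secondary 1 h. Detected on X-ray film and quantified by densitometry.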

The subject of assay [13] is MCF7. The assay is described as follows: Induction of G2/M phase cell cycle arrest in human MCF7 cells assessed as upregulation of p-cdc25c protein expression at 4 uM measured after 48 hrs in presence of cdc25c inhibitor, NSC663284 by western blot analysis. Type of assay: functional, cell-based. The procedure, abridged: as §4
In assay [14] the test system is MDA-MB-231. The assay is described as follows: Induction of apoptosis in human MDA-MB-231 cells assessed as increase in cleaved caspase 9 protein expression at 9 uM measured after 48 hrs in presence of cdc25c inhibitor, NSC663284 by western blot analysis. Type of assay: functional, cell-based. The procedure, abridged:
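Four arms per cell line: untreated, test compound, 0.3 µM NSC663284 alone, and combination. Proteins harvested after 48 h and resolved by SDS-PAGE on 5–15% gels, transferred to nitrocellulose. Blocked 2 h in milk/PBS-Tween, primary antibodies overnight at 4 °C, biotin-conjugated secondary. Read on X-ray film with densitometry.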

The source made the active and inactive calls. No cut-off for these calls is given here.

Broadly, the IC50 is the point on the concentration scale where inhibition reaches its midpoint. For `C[C@H]1O[C@@H](n2cnc3c(N)nc(F)nc32)[C@H](O)[C@H]1OCP(=O)([O-])[O-].[Na+].[Na+]`, the figures for the IC50 in the assay on SW-620 and with GES1 were 6.62 µM and 5.09 µM, respectively. Further, the outcome in the assay on MDA-MB-231 [1], with MDA-MB-231 [6], in the assay with MDA-MB-231 [7] and with MCF7 [8] was Active. Besides, the inhibition entry in the assay with MCF7 [2] was “Dose-Dependent Effect”. In addition, the Activity was 46.3% with MCF7 [3], 14.5% with MDA-MB-231 [4], 36.2% in the assay on MDA-MB-231 [5] and 5.2% in the assay on MCF7 [11]. For the same compound, the inhibition entry with MCF7 [9] and in the assay with MDA-MB-231 [10] was “Active” throughout. In addition, the outcome in the assay with MCF7 [12], in the assay with MCF7 [13] and in the assay with MDA-MB-231 [14] was inactive.
